The structures appear in SMILES notation.

One data set deals with Translocator protein (Homo sapiens, UniProt P30536). Kind of data set: Inhibition of TSPO (unknown origin). The method, boiled down:
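Membranes from male Sprague-Dawley rat cerebral cortex were homogenised and washed in Tris-HCl (30 mM, pH 7.4), then washed in Tris-citrate (50 mM, pH 7.1). Bound and free ligand were separated by filtration through GF/C filters and counted by scintillation. Percent displacement gave the IC50, and Ki was calculated as IC50/(1+[L]/Kd).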

Data set [1] deals with Translocator protein (Mus musculus) (UniProt P50637). Kind of data set: Inhibition of TSPO in mouse HT22 cells assessed as inhibition of amyloid beta (1 to 42)-induced ROS generation at 5 uM after 6 hrs by DCFDA staining based fluorescence assay relative to control. The format is cell-based. The conditions noted are these: HT-22.
Data set [2] shares this target. Kind of data set: Inhibition of TSPO in mouse HT22 cells assessed as protection against amyloid beta (1 to 42)-induced mitochondrial membrane potential loss by measuring recovery of ATP production at 5 uM preincubated for 10 mins followed by amyloid beta (1 to 42) addition measured after 7 hrs by luciferase reporter gene assay relative to control. The format is cell-based. More on the design: scale not given: the % may be the effect or the level left. The conditions noted are these: HT-22. Put shortly:
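HT22 cells at 7000 per well were given compound (5 µM) for 10 min at 37 °C, then Aβ1-42 (5 µM) or DMSO vehicle, and incubated 7 h. Cells were washed, lysed in 1% Triton X-100, and protein-equalised by BCA. ATP was measured by luciferin/luciferase luminescence and normalised to vehicle.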
(In a reporter assay the amount or activity of a reporter protein is the signal.)

The target is the same in data set [3]. As to the kind of experiment: Inhibition of TSPO in mouse HT22 cells assessed as inhibition of amyloid beta (1 to 42)-induced toxicity at 5 uM after 24 hrs by MTT assay relative to control. The conditions noted are these: HT-22. The data set is classed as cell-based. The method, boiled down: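 HT22 cells at 5000 per well were treated with compound (5 µM), with or without Aβ1-42 (5 µM), for 24 h at 37 °C. MTT was added for 2 h, then solubilising solution (10% Triton X-100 in isopropanol with 0.1 M HCl) for 2 h more. Absorbance read at 560 nm; % inhibition normalised to vehicle, and viability taken from compound-only wells.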

For data set [4] the target is unchanged. As to the kind of experiment: Inhibition of TSPO in mouse HT22 cells assessed as protection against amyloid beta (1 to 42)-induced mitochondrial membrane potential loss by measuring recovery of mitochondrial membrane potential at 5 uM preincubated for 10 mins followed by amyloid beta (1 to 42) addition measured every 1 hr for 3 hrs by JC1 staining based fluorescence assay relative to control. The format is cell-based. More on the design: scale not given: the % may be the effect or the level left. The conditions noted are these: HT-22. The method, boiled down:
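HT22 cells at 30,000 per well were loaded with 7.5 µM JC-1 in phenol red-free Opti-MEM for 1 h 15 min at 37 °C, then washed. Cells were treated with compound (5 µM) and Aβ1-42 (5 µM); vehicle wells received DMSO. Green (485/535) and red (560/595) fluorescence were read hourly for 3 h. Recovery was normalised between Aβ-damaged (0%) and normal (100%) ratio.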

Data set [5] in a line: Cytotoxicity against mouse HT22 cells assessed as cell viability at 5 uM after 24 hrs by MTT assay relative to control. The data set is classed as toxicity, HT-22. The conditions noted are these: read-out: Activity. Put shortly:
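MTT was added for 2 h, then solubilising solution (10% Triton X-100 in isopropanol with 0.1 M HCl) for 2 h more. Absorbance read at 560 nm; % inhibition normalised to vehicle, and viability taken from compound-only wells.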
In general terms: Formazan colour is commonly taken as a measure of viable cells.

Another data set deals with Mus musculus. As to the kind of experiment: Cognition enhancing effect in ICR mouse model of acute Alzheimer's disease assessed as reversal of amyloid beta (1 to 42)-induced cognitive deficit by measuring spatial working memory at 30 mg/kg, ip daily for 6 days measured on day 7 by Y maze spontaneous alteration test relative to control. The data set is classed as functional. Put shortly:
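Male ICR mice (6 weeks, 30–33 g) received Aβ1-42 500 pmol ICV in 10% DMSO/PBS. Compound in 20% cyclodextrin was given at 30 mg/kg daily for 6 days (n = 7 per group). One day later, each mouse explored a three-arm Y-maze for 8 min, and the sequence of arm entries was used to calculate % spontaneous alternation.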

A further data set addresses CYP3A4 (Homo sapiens, UniProt P08684). Kind of data set: Inhibition of recombinant human CYP3A4 expressed in baculosomes coexpressing rabbit NADPH-P450 reudctase assessed as residual activity at 10 uM preincubated for 5 mins followed by substrate and NADP+ addition measured after 20 mins by fluorescence assay relative to control. The format is ADME. The conditions noted are these: read-out: Activity. Put shortly:
(§1)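 Vivid CYP450 kit: recombinant human CYP isozyme in Baculosomes with rabbit NADPH-P450 reductase, plus regeneration system (3.3 mM glucose-6-phosphate, 0.3 U/mL G6PDH in 100 mM potassium phosphate, pH 8.0). Mixture preincubated with sample for 5 min at 37 °C. Vivid substrate and 0.1 mM NADP+ were then added, and remaining activity read by fluorescence after 20 min.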

The next data set has as its target CYP2D6 (Homo sapiens, UniProt P10635). Kind of data set: Inhibition of recombinant human CYP2D6 expressed in baculosomes coexpressing rabbit NADPH-P450 reudctase assessed as residual activity at 10 uM preincubated for 5 mins followed by substrate and NADP+ addition measured after 20 mins by fluorescence assay relative to control. The format is ADME. The conditions noted are these: read-out: Activity. Put shortly:
as §1

Another data set has as its target CYP2C19 (Homo sapiens, UniProt P33261). Kind of data set: Inhibition of recombinant human CYP2C19 expressed in baculosomes coexpressing rabbit NADPH-P450 reudctase assessed as residual activity at 10 uM preincubated for 5 mins followed by substrate and NADP+ addition measured after 20 mins by fluorescence assay relative to control. The format is ADME. The conditions noted are these: read-out: Activity. Put shortly: as §1

The target of another data set is T1, CYP1A2 (Homo sapiens, UniProt P05177).
T1 sequence (P05177 whole entry): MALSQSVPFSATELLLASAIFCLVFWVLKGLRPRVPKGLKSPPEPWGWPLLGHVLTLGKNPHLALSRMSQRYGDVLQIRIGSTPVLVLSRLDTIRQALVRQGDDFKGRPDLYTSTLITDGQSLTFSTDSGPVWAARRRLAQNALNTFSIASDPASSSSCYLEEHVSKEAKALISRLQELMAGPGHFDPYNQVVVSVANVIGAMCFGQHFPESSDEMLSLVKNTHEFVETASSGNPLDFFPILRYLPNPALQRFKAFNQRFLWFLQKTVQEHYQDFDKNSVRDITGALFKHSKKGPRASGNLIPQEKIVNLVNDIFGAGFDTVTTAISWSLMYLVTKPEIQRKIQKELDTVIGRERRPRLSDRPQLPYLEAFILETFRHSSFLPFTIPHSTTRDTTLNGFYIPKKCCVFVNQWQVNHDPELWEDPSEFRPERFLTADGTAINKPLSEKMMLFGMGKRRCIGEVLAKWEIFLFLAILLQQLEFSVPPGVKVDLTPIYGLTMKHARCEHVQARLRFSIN
Kind of data set: Inhibition of recombinant human CYP1A2 expressed in baculosomes coexpressing rabbit NADPH-P450 reudctase assessed as residual activity at 10 uM preincubated for 5 mins followed by substrate and NADP+ addition measured after 20 mins by fluorescence assay relative to control. The conditions noted are these: read-out: Activity. The format is ADME. Put shortly:
as §1

Another data set has as its target CYP2C9 (Homo sapiens, UniProt P11712). Kind of data set: Inhibition of recombinant human CYP2C9 expressed in baculosomes coexpressing rabbit NADPH-P450 reudctase assessed as residual activity at 10 uM preincubated for 5 mins followed by substrate and NADP+ addition measured after 20 mins by fluorescence assay relative to control. The format is ADME. The conditions noted are these: read-out: Activity. The method, boiled down:
as §1

Data set [6] deals with Voltage-gated inwardly rectifying potassium channel KCNH2 (Homo sapiens, UniProt Q12809). Kind of data set: Inhibition of human ERG expressed in CHOK1 cells by automated patch clamp method. The format is cell-based, CHO-K1. Background: The patch-clamp technique gives a direct electrical read-out from membranes.
Voltage-gated inwardly rectifying potassium channel KCNH2, sequence (Q12809 whole entry): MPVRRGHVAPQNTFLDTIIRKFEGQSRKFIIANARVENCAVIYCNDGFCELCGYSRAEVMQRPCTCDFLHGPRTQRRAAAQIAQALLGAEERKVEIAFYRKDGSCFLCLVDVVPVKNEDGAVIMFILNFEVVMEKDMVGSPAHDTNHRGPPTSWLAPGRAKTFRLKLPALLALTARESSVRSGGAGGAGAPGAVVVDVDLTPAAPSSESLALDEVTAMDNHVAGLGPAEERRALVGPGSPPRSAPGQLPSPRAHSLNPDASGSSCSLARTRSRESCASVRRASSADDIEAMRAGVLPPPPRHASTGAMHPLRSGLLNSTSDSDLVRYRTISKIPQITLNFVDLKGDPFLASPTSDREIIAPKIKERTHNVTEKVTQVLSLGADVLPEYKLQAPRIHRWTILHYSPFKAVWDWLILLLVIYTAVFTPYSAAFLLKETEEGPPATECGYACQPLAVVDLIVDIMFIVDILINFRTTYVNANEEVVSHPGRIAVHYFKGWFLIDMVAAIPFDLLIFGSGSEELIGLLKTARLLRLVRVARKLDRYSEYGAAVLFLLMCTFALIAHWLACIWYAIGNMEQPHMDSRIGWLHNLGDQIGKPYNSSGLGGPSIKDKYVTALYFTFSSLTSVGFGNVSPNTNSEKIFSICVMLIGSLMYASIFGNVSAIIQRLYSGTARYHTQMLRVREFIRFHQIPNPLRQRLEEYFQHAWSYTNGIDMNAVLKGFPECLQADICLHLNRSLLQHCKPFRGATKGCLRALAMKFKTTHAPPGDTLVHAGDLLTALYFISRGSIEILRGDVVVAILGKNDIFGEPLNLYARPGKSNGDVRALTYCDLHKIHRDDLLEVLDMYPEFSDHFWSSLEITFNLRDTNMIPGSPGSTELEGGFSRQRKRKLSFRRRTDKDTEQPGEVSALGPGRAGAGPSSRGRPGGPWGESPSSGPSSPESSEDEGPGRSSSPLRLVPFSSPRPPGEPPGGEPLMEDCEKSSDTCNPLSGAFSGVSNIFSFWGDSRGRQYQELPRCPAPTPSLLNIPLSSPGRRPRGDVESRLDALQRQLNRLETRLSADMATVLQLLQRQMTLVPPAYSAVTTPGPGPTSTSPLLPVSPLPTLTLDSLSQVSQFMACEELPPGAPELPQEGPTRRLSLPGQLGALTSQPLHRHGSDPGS

CYP2C9, sequence (P11712 whole entry): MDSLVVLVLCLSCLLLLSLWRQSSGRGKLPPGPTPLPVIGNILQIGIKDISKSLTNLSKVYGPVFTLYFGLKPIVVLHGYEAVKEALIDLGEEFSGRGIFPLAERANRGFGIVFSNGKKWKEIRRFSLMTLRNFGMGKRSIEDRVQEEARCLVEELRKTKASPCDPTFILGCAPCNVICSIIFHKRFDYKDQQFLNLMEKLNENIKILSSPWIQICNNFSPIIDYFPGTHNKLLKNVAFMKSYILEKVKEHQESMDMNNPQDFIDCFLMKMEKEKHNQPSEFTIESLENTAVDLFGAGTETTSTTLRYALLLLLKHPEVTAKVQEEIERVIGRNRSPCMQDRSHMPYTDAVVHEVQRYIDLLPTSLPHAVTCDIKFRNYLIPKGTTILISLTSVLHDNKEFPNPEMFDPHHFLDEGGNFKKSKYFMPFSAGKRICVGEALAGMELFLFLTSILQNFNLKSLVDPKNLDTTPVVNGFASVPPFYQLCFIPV
CYP2C19, sequence (P33261 whole entry): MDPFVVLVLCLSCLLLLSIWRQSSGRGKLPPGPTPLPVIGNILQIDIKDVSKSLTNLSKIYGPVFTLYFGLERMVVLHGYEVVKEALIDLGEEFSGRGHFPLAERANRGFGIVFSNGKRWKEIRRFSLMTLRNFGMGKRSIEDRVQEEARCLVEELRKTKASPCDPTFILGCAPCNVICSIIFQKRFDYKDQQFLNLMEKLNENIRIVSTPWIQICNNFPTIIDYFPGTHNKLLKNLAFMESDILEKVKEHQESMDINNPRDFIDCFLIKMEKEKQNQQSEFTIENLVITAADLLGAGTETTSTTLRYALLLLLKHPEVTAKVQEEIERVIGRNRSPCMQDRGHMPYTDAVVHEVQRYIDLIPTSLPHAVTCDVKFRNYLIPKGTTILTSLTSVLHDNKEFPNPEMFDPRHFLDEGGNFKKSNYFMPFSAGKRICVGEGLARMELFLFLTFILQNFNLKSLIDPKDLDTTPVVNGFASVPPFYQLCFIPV
Translocator protein, sequence (P30536 whole entry): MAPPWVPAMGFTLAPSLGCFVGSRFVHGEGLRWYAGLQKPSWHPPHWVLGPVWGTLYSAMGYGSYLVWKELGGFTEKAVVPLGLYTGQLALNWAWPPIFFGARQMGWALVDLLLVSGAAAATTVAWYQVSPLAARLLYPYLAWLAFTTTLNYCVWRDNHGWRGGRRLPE
CYP3A4, sequence (P08684 whole entry): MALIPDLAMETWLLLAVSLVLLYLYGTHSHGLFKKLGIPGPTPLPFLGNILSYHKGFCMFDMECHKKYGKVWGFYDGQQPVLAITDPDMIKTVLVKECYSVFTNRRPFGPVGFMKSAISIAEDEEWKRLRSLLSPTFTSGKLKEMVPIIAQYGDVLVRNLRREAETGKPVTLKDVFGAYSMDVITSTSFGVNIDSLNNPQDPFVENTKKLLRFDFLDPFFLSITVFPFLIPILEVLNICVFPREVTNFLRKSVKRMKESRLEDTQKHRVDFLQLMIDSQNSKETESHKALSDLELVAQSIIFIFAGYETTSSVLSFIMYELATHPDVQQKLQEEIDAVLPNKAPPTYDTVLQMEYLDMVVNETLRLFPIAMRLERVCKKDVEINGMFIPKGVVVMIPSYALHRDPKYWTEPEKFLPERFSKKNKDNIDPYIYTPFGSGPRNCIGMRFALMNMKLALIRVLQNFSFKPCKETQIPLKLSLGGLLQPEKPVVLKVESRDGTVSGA
Translocator protein (Mus musculus), sequence (P50637 whole entry, looked up): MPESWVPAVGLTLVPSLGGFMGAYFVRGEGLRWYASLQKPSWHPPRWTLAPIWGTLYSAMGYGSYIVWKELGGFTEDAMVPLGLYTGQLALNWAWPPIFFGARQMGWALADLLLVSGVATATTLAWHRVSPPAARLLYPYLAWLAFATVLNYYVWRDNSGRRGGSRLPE
CYP2D6, sequence (P10635 whole entry): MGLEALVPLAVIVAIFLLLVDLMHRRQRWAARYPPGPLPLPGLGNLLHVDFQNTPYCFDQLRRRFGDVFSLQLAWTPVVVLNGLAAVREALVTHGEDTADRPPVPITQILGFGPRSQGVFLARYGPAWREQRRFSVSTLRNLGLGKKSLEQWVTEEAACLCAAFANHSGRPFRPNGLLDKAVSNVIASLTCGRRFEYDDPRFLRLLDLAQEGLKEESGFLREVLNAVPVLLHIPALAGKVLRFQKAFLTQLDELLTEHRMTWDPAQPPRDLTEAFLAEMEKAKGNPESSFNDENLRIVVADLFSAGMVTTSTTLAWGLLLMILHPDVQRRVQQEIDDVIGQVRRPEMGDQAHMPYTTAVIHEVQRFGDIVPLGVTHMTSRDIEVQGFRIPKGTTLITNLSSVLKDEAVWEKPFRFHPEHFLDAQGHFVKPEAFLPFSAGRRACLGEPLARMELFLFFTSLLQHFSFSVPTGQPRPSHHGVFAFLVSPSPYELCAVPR

A word on the IC50: it is the concentration needed to halve the response being measured. On to `CC(=O)N(Cc1ccccc1OC(C)C)c1ccc(Cl)cc1Oc1ccccc1`, for which the concentration for half-maximal inhibition (IC50) against Translocator protein stood at 0.92 nM.

What is called inhibition is the change of the read-out against control, counted positive when it falls. For `NC(=O)CN1CCCC1=O`, the inhibition in [1] was determined as 129%; in data set [3], 29%. Moreover, the figures for the Activity (in data set [2]; in data set [4]; with Mus musculus) were 127%, 60% and 32%, respectively. In data set [5], the viability at 24 h, 5 µM is 88 to 132%.

Take `CCN1CCCC1CNC(=O)c1ccc(Cn2c(Cc3c(Cl)cccc3Cl)nc3ccccc32)cc1` (stereo not drawn): the inhibition was 24% in [1] and 6% in [3]. The values for the Activity in [2] and in [4] were 51% and 90%, respectively. Besides, the activity at 20 min, 10 µM was 130% at CYP3A4; 82.4% on CYP2D6; 31.4% at CYP2C19; 63% at CYP1A2; 50.6% at CYP2C9. Besides, in [5], the viability at 24 h, 5 µM is 62 to 122%. In addition, in [6], the half-maximal inhibitory concentration (IC50) came to 1570 nM.

`COc1ccc(OC)c(CN(C(C)=O)c2ccc(F)cc2Oc2ccccc2)c1` showed an IC50 against Translocator protein of 1.6 nM.

A word on the Ki: it is a measure of affinity in units of concentration, obtained from inhibition or displacement. As for `CCCCCCN(CCCCCC)C(=O)Cc1c(-c2ccc(F)cc2)[nH]c2ccccc12`, the Ki at Translocator protein turned out to be 3.25 nM.

Consider `Cc1ccc(C(C)C)cc1NC(=O)Cn1c(-c2cc(Cl)ccc2Cl)nc2ccc(Cl)cc21`, for which the inhibition in data set [1] was 107%; in data set [3], 0%. Further, the figures for the Activity in data set [2] and in [4] were 69% and 87%, respectively. In addition, the activity at 20 min, 10 µM was 15.4% at CYP3A4; 82.2% at CYP2D6; 11.9% at CYP2C19; 56.3% at CYP1A2; 29.6% at CYP2C9. Moreover, the viability at 24 h, 5 µM in data set [5] is 86 to 106%.

On Translocator protein, `CCCCN(CCCC)C(=O)Cc1c(-c2ccc(Cl)cc2)nc2c(Cl)cc(Cl)cn12` showed an inhibition constant Ki of 2.68 nM.

As to `COc1ccc(OC)c(Cc2nc3ccccc3n2CC(=O)Nc2cc(C(C)(C)C)cc(C(C)(C)C)c2)c1`, the figures for the inhibition in data set [1] and in data set [3] were 10% and 36%, respectively. In addition, the figures for the Activity in data set [2] and in [4] were 46% and 54%, respectively. The activity at 20 min, 10 µM is 43.3% at CYP3A4; 56.3% on CYP2D6; 43.9% at CYP2C19; 92.5% on CYP1A2; 36.1% on CYP2C9. Further, the viability at 24 h, 5 µM in data set [5] lay in the range of 99 to 112%. The IC50 in [6] is 20 nM.

For the compound `CN(C)CCCNC(=O)c1ccc(Cn2c(Cc3c(Cl)cccc3Cl)nc3ccccc32)cc1`, the results for the inhibition in [1] and in data set [3] were 9% and 7%, respectively. The figures for the Activity (in data set [2]; in data set [4]; in the data set with Mus musculus) were 85%, 82% and 62%, respectively. The activity at 20 min, 10 µM at CYP3A4 is 206%; at CYP2D6, 120%; on CYP2C19, 72.9%; on CYP1A2 it was 66.1%; on CYP2C9, 53.9%. Besides, the viability at 24 h, 5 µM in [5] was in the range of 93 to 111%.

Regarding `O=C(NCCCN1CCCCC1)c1ccc(Cn2c(Cc3c(Cl)cccc3Cl)nc3ccccc32)cc1`, the inhibition was 27% in [1] and 3% in [3]. Also, the Activity in data set [2] was determined as 64%; in data set [4], 90%. Moreover, the activity at 20 min, 10 µM at CYP3A4 was found to be 176%; on CYP2D6 it was 25.5%; at CYP2C19, 67.3%; at CYP1A2, 68.4%; on CYP2C9 it was 61.1%. In data set [5], the viability at 24 h, 5 µM lay within 86 to 118%.

The values above are taken from ChEMBL document CHEMBL3877298, “Discovery of benzimidazole derivatives as modulators of mitochondrial function: A potential treatment for Alzheimer's disease” (Eur J Med Chem, 2017).
